According to ChEMBL document CHEMBL5376013, “Design, synthesis and biological evaluation of novel morpholinopyrimidine-5-carbonitrile derivatives as dual PI3K/mTOR inhibitors” (RSC Med Chem, 2024):

Assays:
Assay type in all cases: functional
Details in all cases: read-out: GI
[1] = tested on: HOP-62; assay: Antitumor activity against human HOP-62 cells assessed as growth inhibition at 10 uM relative to control
Method in brief: (§1)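 After drug addition, plates were incubated 48 h at 37 °C under 5% CO2. Adherent cells were fixed with cold TCA (10% final, 60 min, 4 °C) and suspension cells with 16% final TCA. Staining used 0.4% SRB in 1% acetic acid, solubilized in 10 mM trizma, read at A515. Percent growth was calculated from time-zero, control and treated absorbances.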

[2] = tested on: K562; assay: Antitumor activity against human K562 cells assessed as growth inhibition at 10 uM relative to control; method in brief: as §1
[3] = tested on: CAKI-1; assay: Antitumor activity against human CAKI-1 cells assessed as growth inhibition at 10 uM relative to control; method in brief: as §1
[4] = tested on: MCF7; assay: Antitumor activity against human MCF7 cells assessed as growth inhibition at 10 uM relative to control; method in brief: as §1
[5] = tested on: A549; assay: Antitumor activity against human A549 cells assessed as growth inhibition at 10 uM relative to control; method in brief: as §1
[6] = tested on: NCI-H322M; assay: Antitumor activity against human NCI-H322M cells assessed as growth inhibition at 10 uM relative to control; method in brief: as §1
[7] = tested on: KM12; assay: Antitumor activity against human KM12 cells assessed as growth inhibition at 10 uM relative to control; method in brief: as §1
[8] = tested on: COLO 205; assay: Antitumor activity against human COLO 205 cells assessed as growth inhibition at 10 uM relative to control; method in brief: as §1
[9] = tested on: HCC 2998; assay: Antitumor activity against human HCC 2998 cells assessed as growth inhibition at 10 uM relative to control; method in brief: as §1
[10] = tested on: NCI-H226; assay: Antitumor activity against human NCI-H226 cells assessed as growth inhibition at 10 uM relative to control; method in brief: as §1
[11] = tested on: SK-MEL-5; assay: Antitumor activity against human SK-MEL-5 cells assessed as growth inhibition at 10 uM relative to control
Method in brief: (§2)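 Drug exposure 48 h at 37 °C, 5% CO2. Adherent cells fixed with cold TCA (10% final), suspension cells with TCA (16% final). Stained with 0.4% SRB in 1% acetic acid, dissolved in 10 mM Tris, A515. Growth relative to time-zero and untreated control.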

[12] = tested on: 786-0; assay: Antitumor activity against human 786-0 cells assessed as growth inhibition at 10 uM relative to control; method in brief: as §1
[13] = tested on: OVCAR-3; assay: Antitumor activity against human OVCAR-3 cells assessed as growth inhibition at 10 uM relative to control; method in brief: as §1
[14] = tested on: CCRF-CEM; assay: Antitumor activity against human CCRF-CEM cells assessed as growth inhibition at 10 uM relative to control; method in brief: as §1
[15] = tested on: NCI-H23; assay: Antitumor activity against human NCI-H23 cells assessed as growth inhibition at 10 uM relative to control; method in brief: as §1
[16] = tested on: NCI-H460; assay: Antitumor activity against human NCI-H460 cells assessed as growth inhibition at 10 uM relative to control; method in brief: as §1
[17] = tested on: Hs-578T; assay: Antitumor activity against human Hs-578T cells assessed as growth inhibition at 10 uM relative to control; method in brief: as §1
[18] = tested on: MDA-MB-435; assay: Antitumor activity against human MDA-MB-435 cells assessed as growth inhibition at 10 uM relative to control; method in brief: as §1
[19] = tested on: Malme-3M; assay: Antitumor activity against human Malme-3M cells assessed as growth inhibition at 10 uM relative to control; method in brief: as §1
[20] = tested on: OVCAR-8; assay: Antitumor activity against human OVCAR-8 cells assessed as growth inhibition at 10 uM relative to control; method in brief: as §1
[21] = tested on: SF-539; assay: Antitumor activity against human SF-539 cells assessed as growth inhibition at 10 uM relative to control; method in brief: as §1
[22] = tested on: MDA-MB-468; assay: Antitumor activity against human MDA-MB-468 cells assessed as growth inhibition at 10 uM relative to control; method in brief: as §1
[23] = tested on: UO-31; assay: Antitumor activity against human UO-31 cells assessed as growth inhibition at 10 uM relative to control; method in brief: as §2
[24] = tested on: NCI-H522; assay: Antitumor activity against human NCI-H522 cells assessed as growth inhibition at 10 uM relative to control; method in brief: as §1
[25] = tested on: HT-29; assay: Antitumor activity against human HT-29 cells assessed as growth inhibition at 10 uM relative to control; method in brief: as §1
[26] = tested on: EKVX; assay: Antitumor activity against human EKVX cells assessed as growth inhibition at 10 uM relative to control; method in brief: as §1
[27] = tested on: OVCAR-5; assay: Antitumor activity against human OVCAR-5 cells assessed as growth inhibition at 10 uM relative to control; method in brief: as §1
[28] = tested on: HCT-116; assay: Antitumor activity against human HCT-116 cells assessed as growth inhibition at 10 uM relative to control; method in brief: as §1
[29] = tested on: BT-549; assay: Antitumor activity against human BT-549 cells assessed as growth inhibition at 10 uM relative to control; method in brief: as §1
[30] = tested on: LOX IMVI; assay: Antitumor activity against human LOX IMVI cells assessed as growth inhibition at 10 uM relative to control; method in brief: as §1
[31] = tested on: SR; assay: Antitumor activity against human SR cells assessed as growth inhibition at 10 uM relative to control; method in brief: as §2
[32] = tested on: SK-MEL-28; assay: Antitumor activity against human SK-MEL-28 cells assessed as growth inhibition at 10 uM relative to control; method in brief: as §2
[33] = tested on: U-251; assay: Antitumor activity against human U-251 cells assessed as growth inhibition at 10 uM relative to control; method in brief: as §2
[34] = tested on: IGROV-1; assay: Antitumor activity against human IGROV-1 cells assessed as growth inhibition at 10 uM relative to control; method in brief: as §1
[35] = tested on: T47D; assay: Antitumor activity against human T47D cells assessed as growth inhibition at 10 uM relative to control; method in brief: as §2
[36] = tested on: SW-620; assay: Antitumor activity against human SW-620 cells assessed as growth inhibition at 10 uM relative to control; method in brief: as §2
[37] = tested on: SNB-19; assay: Antitumor activity against human SNB-19 cells assessed as growth inhibition at 10 uM relative to control; method in brief: as §2
[38] = tested on: MDA-MB-231; assay: Antitumor activity against human MDA-MB-231 cells assessed as growth inhibition at 10 uM relative to control; method in brief: as §1
[39] = tested on: SNB-75; assay: Antitumor activity against human SNB-75 cells assessed as growth inhibition at 10 uM relative to control; method in brief: as §2
[40] = tested on: SN12C; assay: Antitumor activity against human SN12C cells assessed as growth inhibition at 10 uM relative to control; method in brief: as §2
[41] = tested on: HCT-15; assay: Antitumor activity against human HCT-15 cells assessed as growth inhibition at 10 uM relative to control; method in brief: as §1
[42] = tested on: MOLT-4; assay: Antitumor activity against human MOLT-4 cells assessed as growth inhibition at 10 uM relative to control; method in brief: as §1
[43] = tested on: RPMI-8226; assay: Antitumor activity against human RPMI-8226 cells assessed as growth inhibition at 10 uM relative to control; method in brief: as §1
[44] = tested on: HL-60; assay: Antitumor activity against human HL-60 cells assessed as growth inhibition at 10 uM relative to control; method in brief: as §1
[45] = tested on: RXF 393; assay: Antitumor activity against human RXF 393 cells assessed as growth inhibition at 10 uM relative to control; method in brief: as §1
[46] = tested on: SK-MEL-2; assay: Antitumor activity against human SK-MEL-2 cells assessed as growth inhibition at 10 uM relative to control; method in brief: as §1

CSc1nc(-c2ccc(Cl)cc2)c(C#N)c(N2CCOCC2)n1
inhibition of growth at 10 µM [1]: 15.7% | inhibition of growth at 10 µM [2]: 19.9% | inhibition of growth at 10 µM [3]: 13.7% | inhibition of growth at 10 µM [4]: 1% | inhibition of growth at 10 µM [5]: 10.8% | inhibition of growth at 10 µM [6]: < 1% | inhibition of growth at 10 µM [7]: < 1% | inhibition of growth at 10 µM [8]: < 1% | inhibition of growth at 10 µM [9]: < 1% | inhibition of growth at 10 µM [10]: 17.5% | inhibition of growth at 10 µM [11]: < 1% | inhibition of growth at 10 µM [12]: 11% | inhibition of growth at 10 µM [13]: < 1% | inhibition of growth at 10 µM [14]: < 1% | inhibition of growth at 10 µM [15]: 10.8% | inhibition of growth at 10 µM [16]: < 1% | inhibition of growth at 10 µM [17]: < 1% | inhibition of growth at 10 µM [18]: < 1% | inhibition of growth at 10 µM [19]: 11% | inhibition of growth at 10 µM [20]: < 1% | inhibition of growth at 10 µM [21]: < 1% | inhibition of growth at 10 µM [22]: < 1% | inhibition of growth at 10 µM [23]: 27.1% | inhibition of growth at 10 µM [24]: 30.2% | inhibition of growth at 10 µM [25]: 15.3% | inhibition of growth at 10 µM [26]: 15.1% | inhibition of growth at 10 µM [27]: < 1% | inhibition of growth at 10 µM [28]: < 1% | inhibition of growth at 10 µM [29]: 21.8% | inhibition of growth at 10 µM [30]: < 1% | inhibition of growth at 10 µM [31]: 22.7% | inhibition of growth at 10 µM [32]: < 1% | inhibition of growth at 10 µM [33]: < 1% | inhibition of growth at 10 µM [34]: 11.8% | inhibition of growth at 10 µM [35]: 33% | inhibition of growth at 10 µM [36]: < 1% | inhibition of growth at 10 µM [37]: 20.1% | inhibition of growth at 10 µM [38]: < 1% | inhibition of growth at 10 µM [39]: 47.8% | inhibition of growth at 10 µM [40]: < 1% | inhibition of growth at 10 µM [41]: < 1% | inhibition of growth at 10 µM [42]: < 1% | inhibition of growth at 10 µM [43]: 17.9% | inhibition of growth at 10 µM [44]: < 1% | inhibition of growth at 10 µM [45]: < 1% | inhibition of growth at 10 µM [46]: < 1%
